Experimental data reported in ChEMBL document CHEMBL3526048, “In vitro metabolism of rivoglitazone, a novel peroxisome proliferator-activated receptor γ agonist, in rat, monkey, and human liver microsomes and freshly isolated hepatocytes” (Drug Metab Dispos, 2011).

Legend:
Cytochrome P450 1A2 [1] = target: T1, Cytochrome P450 1A2 (Homo sapiens, UniProt P05177); test: Activity of human CYP1A2 expressed in microsomes isolated from baculovirus infected insect cell assessed as enzyme-mediated 3-(4-((6-methoxy-1-methyl-1H-benzo[d]imidazol-2-yl)methoxy)phenyl)-2-(methylthio)propanoic acid formation at 20 uM after 2 hrs by radio-HPLC/LC-MS/MS analysis in presence of NADPH-generating system/SAM and UDPGA/SAM; type: ADME
T1 sequence (P05177 whole entry): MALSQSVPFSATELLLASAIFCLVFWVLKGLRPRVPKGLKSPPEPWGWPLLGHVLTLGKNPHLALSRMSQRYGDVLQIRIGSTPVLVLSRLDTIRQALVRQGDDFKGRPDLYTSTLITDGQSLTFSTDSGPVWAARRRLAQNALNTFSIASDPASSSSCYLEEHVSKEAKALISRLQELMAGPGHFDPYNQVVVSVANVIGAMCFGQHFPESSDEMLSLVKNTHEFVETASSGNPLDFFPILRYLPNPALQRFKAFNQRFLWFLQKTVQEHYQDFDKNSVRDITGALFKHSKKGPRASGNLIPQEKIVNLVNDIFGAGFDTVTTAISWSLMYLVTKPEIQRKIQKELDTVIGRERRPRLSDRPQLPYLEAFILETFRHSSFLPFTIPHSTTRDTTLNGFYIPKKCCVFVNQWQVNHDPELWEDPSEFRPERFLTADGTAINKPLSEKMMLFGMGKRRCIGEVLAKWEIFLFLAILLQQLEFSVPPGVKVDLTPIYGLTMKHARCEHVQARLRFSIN

Cytochrome P450 2D6 = Cytochrome P450 2D6 (Homo sapiens, UniProt P10635); test: Activity of human CYP2D6 expressed in microsomes isolated from baculovirus infected insect cell assessed as enzyme-mediated 2-((4-((2,4-dioxothiazolidin-5-yl)methyl)phenoxy)methyl)-1-methyl-1H-benzo[d]imidazol-6-yl hydrogen sulfate formation at 20 uM after 2 hrs by radio-HPLC/LC-MS/MS analysis; type: ADME
Chain of Cytochrome P450 2D6 (P10635 whole entry): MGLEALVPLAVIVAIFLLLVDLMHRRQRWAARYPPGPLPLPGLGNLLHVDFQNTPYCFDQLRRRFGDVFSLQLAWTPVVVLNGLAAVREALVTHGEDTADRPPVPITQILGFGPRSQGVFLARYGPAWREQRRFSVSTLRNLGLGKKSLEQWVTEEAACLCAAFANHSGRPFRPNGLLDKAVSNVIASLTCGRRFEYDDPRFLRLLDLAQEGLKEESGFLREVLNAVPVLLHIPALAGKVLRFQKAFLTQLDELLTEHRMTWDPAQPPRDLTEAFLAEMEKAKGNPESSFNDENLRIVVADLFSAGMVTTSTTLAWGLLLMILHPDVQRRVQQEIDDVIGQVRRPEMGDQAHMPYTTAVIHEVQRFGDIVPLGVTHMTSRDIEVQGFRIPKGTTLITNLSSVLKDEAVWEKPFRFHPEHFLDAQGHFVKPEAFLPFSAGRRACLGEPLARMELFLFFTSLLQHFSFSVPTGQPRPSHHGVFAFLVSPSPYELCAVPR
Method in brief: (§1)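 Baculovirus-insect-cell microsomes expressing the human CYP (1 mg/ml protein) were incubated with [14C]rivoglitazone (20 μM) in 50 mM potassium phosphate (pH 7.4) or 100 mM Tris-HCl (pH 7.5) with an NADPH-generating system (2 mM NADP+, 20 mM glucose 6-phosphate, 2 units/ml G6PDH, 10 mM MgCl2) for 2 h at 37°C. Insect-cell control supersomes served as the control. Reactions were stopped with acetonitrile, and the concentrated supernatants were analysed by radio-HPLC, LC-MS and LC-MS/MS.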

Cytochrome P450 3A4 [2] = target: T2, Cytochrome P450 3A4 (Homo sapiens, UniProt P08684); test: (§2) Activity of human CYP3A4 expressed in microsomes isolated from baculovirus infected insect cell assessed as enzyme-mediated (2S,3S,4S,5R,6R)-6-((1-carboxy-2-(4-((6-methoxy-1-methyl-1H-benzo[d]imidazol-2-yl)methoxy)phenyl)ethylthio)carbonylamino)-3,4,5-trihydroxytetrahydro-2H-pyran-2-carboxylic acid formation at 20 uM after 2 hrs by radio-HPLC/LC-MS/MS analysis in presence of NADPH-generating system/SAM; type: ADME
T2 sequence (P08684 whole entry): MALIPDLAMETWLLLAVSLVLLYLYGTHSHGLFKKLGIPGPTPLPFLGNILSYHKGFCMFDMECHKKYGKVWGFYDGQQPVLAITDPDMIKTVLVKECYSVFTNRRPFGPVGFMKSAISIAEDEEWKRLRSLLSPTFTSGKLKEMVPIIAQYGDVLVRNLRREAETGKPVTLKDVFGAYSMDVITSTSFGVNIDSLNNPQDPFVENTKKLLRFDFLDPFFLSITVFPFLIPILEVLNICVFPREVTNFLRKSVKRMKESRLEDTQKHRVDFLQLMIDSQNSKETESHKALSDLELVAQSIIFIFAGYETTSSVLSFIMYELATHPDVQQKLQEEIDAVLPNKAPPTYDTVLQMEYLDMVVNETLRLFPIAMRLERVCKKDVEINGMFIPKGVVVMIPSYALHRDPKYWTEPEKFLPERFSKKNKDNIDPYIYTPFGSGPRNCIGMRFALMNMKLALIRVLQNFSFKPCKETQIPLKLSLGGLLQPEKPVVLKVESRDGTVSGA

[3] = Drug metabolism in monkey hepatocytes assessed as formation of 3-(4-((6-methoxy-1-methyl-1H-benzo[d]imidazol-2-yl)methoxy)phenyl)-2-(methylthio)propanoic acid at 30 uM after 3 hrs by radio-HPLC/LC-MS/MS analysis in presence of NADPH-generating system/SAM and UDPGA/SAM; settings: cynomolgus monkey
[4] = target: T3, UDP-glucuronosyltransferase 1A3 (Homo sapiens, UniProt P35503); test: Activity of human UGT1A3 expressed in microsomes isolated from baculovirus infected insect cell assessed as enzyme-mediated 2-mercapto-3-(4-((6-methoxy-1-methyl-1H-benzo[d]imidazol-2-yl)methoxy)phenyl)propanamide formation at 20 uM after 4 hrs by radio-HPLC/LC-MS/MS analysis in presence of NADPH-generating system and NADPH-generating system/SAM in presence of UDPGA and UDPGA/SAM; type: ADME
T3 sequence (P35503 whole entry): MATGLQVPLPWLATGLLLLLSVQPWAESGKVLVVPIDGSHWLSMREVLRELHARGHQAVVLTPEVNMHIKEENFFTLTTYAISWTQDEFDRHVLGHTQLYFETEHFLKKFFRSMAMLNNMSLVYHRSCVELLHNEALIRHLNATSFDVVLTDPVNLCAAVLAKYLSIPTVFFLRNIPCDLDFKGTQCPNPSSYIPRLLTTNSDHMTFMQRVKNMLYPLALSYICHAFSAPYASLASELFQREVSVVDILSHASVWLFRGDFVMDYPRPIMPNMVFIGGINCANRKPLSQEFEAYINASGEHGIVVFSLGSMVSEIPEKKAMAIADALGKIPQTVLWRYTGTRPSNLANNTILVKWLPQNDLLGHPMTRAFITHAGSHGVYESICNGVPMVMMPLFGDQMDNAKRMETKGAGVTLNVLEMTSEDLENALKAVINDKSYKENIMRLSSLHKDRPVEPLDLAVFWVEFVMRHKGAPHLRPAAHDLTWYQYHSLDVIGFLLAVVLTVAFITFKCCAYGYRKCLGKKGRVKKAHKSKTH

Cytochrome P450 1A2 [5] = target: T1, Cytochrome P450 1A2; test: Activity of human CYP1A2 expressed in microsomes isolated from baculovirus infected insect cell assessed as enzyme-mediated 2-amino-3-((1-carboxy-2-(4-((6-methoxy-1-methyl-1H-benzo[d]imidazol-2-yl)methoxy)phenyl)ethyl)disulfanyl)propanoic acid formation at 20 uM after 2 hrs by radio-HPLC/LC-MS/MS analysis; type: ADME
Method in brief: (§3)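 Baculovirus/insect-cell microsomes expressing single human CYPs, 1 mg/ml protein, with 50 mM potassium phosphate (pH 7.4) or 100 mM Tris-HCl (pH 7.5). NADPH-generating system: 2 mM NADP⁺, 20 mM glucose 6-phosphate, 2 units/ml G6PDH, 10 mM MgCl₂. [¹⁴C]rivoglitazone at 20 μM, 2 h at 37°C with shaking. Control used insect-cell control supersomes. Stopped with acetonitrile; supernatant concentrated under nitrogen; metabolites analysed by radio-HPLC, LC-MS and LC-MS/MS.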

Cytochrome P450 3A5 = Cytochrome P450 3A5 (Homo sapiens, UniProt P20815); test: as §2, with “CYP3A5” for “CYP3A4”; type: ADME
Chain of Cytochrome P450 3A5 (P20815 whole entry): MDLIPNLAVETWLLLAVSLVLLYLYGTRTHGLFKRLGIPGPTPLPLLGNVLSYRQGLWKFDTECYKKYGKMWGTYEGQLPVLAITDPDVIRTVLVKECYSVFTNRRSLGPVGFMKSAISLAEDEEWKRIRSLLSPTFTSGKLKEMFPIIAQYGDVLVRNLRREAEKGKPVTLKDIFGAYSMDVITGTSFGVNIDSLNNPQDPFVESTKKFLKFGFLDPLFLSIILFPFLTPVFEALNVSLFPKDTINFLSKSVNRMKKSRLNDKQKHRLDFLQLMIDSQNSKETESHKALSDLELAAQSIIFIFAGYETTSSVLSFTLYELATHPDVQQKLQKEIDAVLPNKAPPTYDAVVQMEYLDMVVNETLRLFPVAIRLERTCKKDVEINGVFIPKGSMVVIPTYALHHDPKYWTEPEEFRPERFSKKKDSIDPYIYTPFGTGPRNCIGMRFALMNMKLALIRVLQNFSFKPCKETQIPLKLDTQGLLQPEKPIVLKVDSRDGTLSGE

[6] = Drug metabolism in monkey hepatocytes assessed as formation of 5-(4-((6-methoxy-1H-benzo[d]imidazol-2-yl)methoxy)benzyl)thiazolidine-2,4-dione at 30 uM after 3 hrs by radio-HPLC/LC-MS/MS analysis in presence of NADPH-generating system and NADPH-generating system/SAM; settings: cynomolgus monkey
Cytochrome P450 3A4 [7] = target: T2, Cytochrome P450 3A4; test: Activity of human CYP3A4 expressed in microsomes isolated from baculovirus infected insect cell assessed as enzyme-mediated 2-mercapto-3-(4-((6-methoxy-1-methyl-1H-benzo[d]imidazol-2-yl)methoxy)phenyl)propanoic acid formation at 20 uM after 2 hrs by radio-HPLC/LC-MS/MS analysis in presence of NADPH-generating system; type: ADME; method in brief: as §1
Cytochrome P450 2C9 = Cytochrome P450 2C9 (Homo sapiens, UniProt P11712); test: Activity of human CYP2C9 expressed in microsomes isolated from baculovirus infected insect cell assessed as enzyme-mediated (2S,3S,4S,5R,6R)-3,4,5-trihydroxy-6-(5-(4-((6-methoxy-1-methyl-1H-benzo[d]imidazol-2-yl)methoxy)benzyl)-2,4-dioxothiazolidin-3-yl)tetrahydro-2H-pyran-2-carboxylic acid formation at 20 uM after 2 hrs by radio-HPLC/LC-MS/MS analysis in presence of UDPGA and UDPGA/SAM; type: ADME
Chain of Cytochrome P450 2C9 (P11712 whole entry): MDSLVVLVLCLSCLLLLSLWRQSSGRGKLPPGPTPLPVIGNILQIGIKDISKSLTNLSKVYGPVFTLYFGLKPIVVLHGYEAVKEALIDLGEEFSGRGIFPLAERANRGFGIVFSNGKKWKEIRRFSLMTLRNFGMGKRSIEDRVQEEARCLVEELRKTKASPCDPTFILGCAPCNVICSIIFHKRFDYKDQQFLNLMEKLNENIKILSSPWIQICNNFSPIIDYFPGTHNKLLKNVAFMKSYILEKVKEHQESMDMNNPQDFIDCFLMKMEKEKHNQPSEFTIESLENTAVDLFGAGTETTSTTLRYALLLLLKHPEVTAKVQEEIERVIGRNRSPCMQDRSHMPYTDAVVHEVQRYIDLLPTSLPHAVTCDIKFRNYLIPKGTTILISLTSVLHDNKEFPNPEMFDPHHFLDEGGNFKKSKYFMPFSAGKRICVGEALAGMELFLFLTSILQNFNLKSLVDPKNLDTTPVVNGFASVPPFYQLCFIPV

Liver microsome = test: Drug metabolism in human liver microsomes assessed as formation of (2S,3S,4S,5R,6R)-6-((1-carboxy-2-(4-((6-methoxy-1-methyl-1H-benzo[d]imidazol-2-yl)methoxy)phenyl)ethylthio)carbonylamino)-3,4,5-trihydroxytetrahydro-2H-pyran-2-carboxylic acid at 20 uM after 4 hrs by radio-HPLC/LC-MS/MS analysis in presence of UDPGA and UDPGA/SAM; type: ADME
Cytochrome P450 2C19 = Cytochrome P450 2C19 (Homo sapiens, UniProt P33261); test: Activity of human CYP2C19 expressed in microsomes isolated from baculovirus infected insect cell assessed as enzyme-mediated 5-(4-((6-hydroxy-1-methyl-1H-benzo[d]imidazol-2-yl)methoxy)benzyl)thiazolidine-2,4-dione formation at 20 uM after 2 hrs by radio-HPLC/LC-MS/MS analysis in presence of NADPH-generating system and NADPH-generating system/SAM; type: ADME; method in brief: as §3
Chain of Cytochrome P450 2C19 (P33261 whole entry): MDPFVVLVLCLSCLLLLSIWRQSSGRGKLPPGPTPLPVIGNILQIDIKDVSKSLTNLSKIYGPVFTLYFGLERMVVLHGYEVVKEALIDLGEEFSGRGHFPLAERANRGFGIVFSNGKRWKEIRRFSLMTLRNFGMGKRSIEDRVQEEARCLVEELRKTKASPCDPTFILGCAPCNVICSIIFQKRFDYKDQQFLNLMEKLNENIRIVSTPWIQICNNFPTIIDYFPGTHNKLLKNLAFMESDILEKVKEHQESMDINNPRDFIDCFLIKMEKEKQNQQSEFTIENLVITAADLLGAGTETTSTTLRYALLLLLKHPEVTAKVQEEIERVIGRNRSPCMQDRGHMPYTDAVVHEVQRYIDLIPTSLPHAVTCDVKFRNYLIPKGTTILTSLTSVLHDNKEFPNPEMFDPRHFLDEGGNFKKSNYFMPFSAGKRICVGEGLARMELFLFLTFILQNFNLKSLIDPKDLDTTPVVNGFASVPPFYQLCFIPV

Drug metabolism (Cytochrome P450 1A2 [1]): metabolite_not_detected
Drug metabolism (Cytochrome P450 2D6): metabolite_not_detected
Drug metabolism (Cytochrome P450 3A4 [2]): metabolite_not_detected
Drug metabolism [3]: metabolite_not_detected
Drug metabolism [4]: metabolite_not_detected
Drug metabolism (Cytochrome P450 1A2 [5]): metabolite_not_detected
Drug metabolism (Cytochrome P450 3A5): metabolite_not_detected
Drug metabolism [6]: metabolite_not_detected
Drug metabolism (Cytochrome P450 3A4 [7]): metabolite_detected
Drug metabolism (Cytochrome P450 2C9): metabolite_not_detected
Drug metabolism (Liver microsome): metabolite_detected
Drug metabolism (Cytochrome P450 2C19): metabolite_detected
Structure (SMILES): COc1ccc2nc(COc3ccc(C[14CH]4SC(=O)NC4=O)cc3)n(C)c2c1.Cl (racemic)
